# Screening data as filed in PubChem BioAssay.
# Hits are enriched below; roughly 2.9% of the tested compounds scored in any of these assays.
# HTRA1 inhibitor: inhibitors of human serine peptidase HTRA1. Q92743. recombinant HTRA1, FP-rhodamine activity-based probe, fluorescence polarization. inhibition, % at 5.96 µM. actives 0.5% (n = 340,000). AID 504803; in the data active means inhibition above about 36%;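 further: 0% = enzyme with DMSO and 100% = wells lacking enzyme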
# Target sequence (Q92743 whole entry, looked up): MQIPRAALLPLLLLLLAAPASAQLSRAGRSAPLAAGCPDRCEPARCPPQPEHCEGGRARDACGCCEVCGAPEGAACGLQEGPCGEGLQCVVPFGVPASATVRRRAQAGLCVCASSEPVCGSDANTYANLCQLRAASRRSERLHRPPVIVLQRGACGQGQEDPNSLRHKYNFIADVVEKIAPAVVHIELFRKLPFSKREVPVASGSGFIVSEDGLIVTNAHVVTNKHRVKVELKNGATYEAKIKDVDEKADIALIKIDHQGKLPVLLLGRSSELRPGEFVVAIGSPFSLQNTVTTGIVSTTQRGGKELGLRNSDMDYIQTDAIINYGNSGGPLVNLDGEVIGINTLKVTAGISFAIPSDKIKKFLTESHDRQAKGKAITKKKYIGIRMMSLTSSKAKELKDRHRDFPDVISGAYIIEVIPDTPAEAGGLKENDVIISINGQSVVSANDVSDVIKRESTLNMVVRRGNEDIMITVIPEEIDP
# TCR CD3 inh: blocks the human TCR-CD3 interaction | TAMRA-labeled TCR probe fluorescence, biochemical | inhibition, % at 9.4 µM | actives 0.37% (n = 360,000); in the data active means inhibition above about 19%;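 further: recombinant mutant TCR 2C K166C tagged with TAMRA read by polarization; 0% = receptor in buffer alone and 100% = receptor with positive control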
# SIAE inh: inhibitors of human sialic acid acetylesterase SIAE | inhibition, % at 9.66 µM | AID 1053197 | actives 0.69% (n = 370,000) | SIAE FP-Rh probe binding, fluorescence polarization | Q9HAT2;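 active means inhibition above a cutoff: mean of compounds within the control limits plus 3 SD of those, cut at about 17% in these data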;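 further: 0% = plate median of compound wells and 100% = probe without SIAE protein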
# ABHD4 inh: inhibitors of mouse ABHD4; Q8VD66; actives 0.54% (n = 370,000); purified mABHD4, FP-Rh probe fluorescence polarization; inhibition, % at 8.92 µM;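 active means inhibition exceeding the mean over every tested compound plus 3 SD, cut at about 30% in these data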;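 further: 0% = plate median of compound wells and 100% = S159A mutant with DMSO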
#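 Material: mouse ABHD4 enzyme, wild type; Benchmarks: S159A mutant high control, sample median low control; Buffer or medium: HEPES pH 7.0, NaCl, Pluronic buffer; Signal: fluorescence polarization; Read-out: percent inhibition of probe binding, normalized to plate controls; Timing: pre-incubation 45 min, probe exposure 60 min, at 25 °C; Dosing: 8.92 µM, single dose.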
# ATG4B inh: blocks human ATG4B protease cleavage of LC3 substrate; inhibition, % at 8.33 µM; actives 0.51% (n = 340,000); ATG4B cleavage of LC3-PLA2, NBD-HPC fluorescence, 1 h; Q9Y4P1; AID 504462; in the data active means inhibition above about 40%
# PRMT1 inh: inhibitors of human PRMT1 | recombinant PRMT1, activity-based probe fluorescence polarization | inhibition, % at 2.79 µM | Q99873 | actives 1.3% (n = 370,000);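 active means inhibition above about 21% made by adding two undisclosed values, limit read from the data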
# HTRA1 conf: confirmation of human HTRA1 inhibitors | shares compounds with HTRA1 inhibitor | recombinant HTRA1, FP-rhodamine activity-based probe, fluorescence polarization | inhibition, % at 5.96 µM | actives 66% (n = 1,600);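 active means mean inhibition over three repeats above a set limit taken from the earlier primary screen, cut at about 37% in these data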;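 further: 0% = HTRA1 with DMSO and 100% = wells lacking HTRA1; inhibitors block probe binding so polarization drops and inhibition rises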
# Active calls of the source: *; . = not tested or not shown.
SMILES,HTRA1 inhibitor,TCR CD3 inh,SIAE inh,ABHD4 inh,ATG4B inh,PRMT1 inh,HTRA1 conf
O=C(NC(=S)NNC(=O)c1ccccc1O)c1cccs1,56*,19,16,12,-8,-2,54*
COc1ccc2sc(-c3ccc(N(C)C)cc3)c(C#CCCO)c2c1,37*,0,3,19,-16,4,25
COCC(=O)Nc1ccc(Nc2ccccc2)cc1,47*,1,7,0,-22,0,40*
O=C(O)/C(=C\c1ccc(Cl)c([N+](=O)[O-])c1)c1ccc(S(=O)(=O)N2CCCCC2)s1,-36,7,10,7,13,5,.
CC(=O)c1cccc(NC(=O)c2onc(C)c2Cl)c1,7,4,-5,0,-6,-2,.
CC(=O)N1CCN(c2ccc(NC(=O)c3cccc(C)c3)cc2)CC1,5,2,1,-3,-1,1,.
COC(=O)C1CN(Cc2ccccc2)CCS(=O)(=O)N1Cc1ccccc1F (centres undefined),.,.,-1,1,.,-3,.
COc1cccc(C(=O)N(CCN2CCOCC2)Cc2ccc(OC)c(OC)c2)c1,.,.,1,-1,.,-4,.
CC(=O)c1cccc(NC(=O)C(C)OC(=O)CCN=C2NS(=O)(=O)c3ccccc32)c1 (centres undefined),90*,0,-2,6,-2,2,4
CCCC[C@H](C(=O)N(C)c1cccc(OC)c1)[C@@H](O)c1ccc(C(C)=O)cc1,.,.,1,3,.,-3,.
Cc1ccc(C(=O)NNC(=O)c2ccc(S(=O)(=O)N3CCCCC3)cc2)cc1,-2,2,-1,-15,5,4,.
O=C(NC1CC1)c1c(O)c2ccccc2[nH]c1=O,1,6,7,6,2,-2,.
NNC(=O)c1oc2nc(-c3ccccc3)cc(-c3ccccc3)c2c1N,47*,15,7,16,-2,-2,13
COC(=O)N/N=C/c1cccc([N+](=O)[O-])c1,1,3,9,2,-4,-7,.
COC(=O)c1cc2c(c3c4cc(C)ccc4n(S(=O)(=O)c4ccc(OC)cc4)c13)C(=O)N(Cc1ccccc1OC)C2,.,7,-4,2,.,2,.
COc1cccc(/C=N/NC(=O)c2nc(-c3ccccc3)cc(-c3ccccc3)n2)c1O,43*,5,3,2,14,-5,57*
COc1cc(/C=N/Nc2cccc(C)c2)cc(Br)c1O,38*,-6,15,11,-4,9,30
CCc1cc2c(=O)c(-c3nc4ccccc4n3C)c(COCC(=O)O)oc2cc1OC(=O)C(C)(C)C,48*,7,-2,2,4,-1,15
Nc1cc([N+](=O)[O-])cc2oc(-c3ccccc3)cc12,45*,-27,3,23,-7,8,38*
c1ccc(-c2nnc(-c3ccccn3)nc2NC2CCCCC2)cc1,65*,0,-1,5,0,-2,80*
O=C(OCC#CCSc1nnc(-c2cccc3ccccc23)o1)c1ccccc1,.,.,-5,-15,.,2,.
CN(C)CCCN(C(=O)CCc1ccccc1)c1nc2c(F)cccc2s1,0,2,-1,7,5,0,.
O=C1C2C(C(=O)N1/N=C/c1cc([N+](=O)[O-])ccc1O)C1C=CC2C12CC2 (centres undefined),3,3,-6,4,-14,-2,.
Nc1ccc(N=Nc2ccccc2)c(N)n1,15,-3,9,16,-6,3,.
Cc1[nH]c2ccccc2c1CC(=O)Nc1ccc(Nc2cccnc2)c(-c2ccc(-c3ccccc3)cc2F)c1,.,5,11,13,.,0,.
SMILES,HTRA1 inhibitor,TCR CD3 inh,SIAE inh,ABHD4 inh,ATG4B inh,PRMT1 inh,HTRA1 conf
O=C(NCCc1ccccc1)c1ccc2nc(-c3ccco3)c(-c3ccco3)nc2c1,47*,.,.,.,18,.,10
O=C(N/N=C/c1sc(N2CCOCC2)nc1-c1ccccc1)c1cccc(S(=O)(=O)N2CCCC2)c1,46*,4,14,1,-6,-4,63*
Cc1cccc(NC(=O)CSc2nnc(-c3ccco3)c(-c3ccco3)n2)c1C,50*,.,.,.,17,.,14
Cc1[nH]c2c(C)cccc2c1CCNC(=O)c1ccc2c(c1[N+](=O)[O-])C(=O)c1ccccc1C2=O,42*,5,5,7,-21,-4,44*
CC(=O)c1cc(-c2ccc(S(C)(=O)=O)cc2)c(=O)n2c1CCC2,.,.,0,-1,.,-1,.
O=C(Oc1c(CN2CCOCC2)cc(Cl)c2cccnc12)c1ccccc1Br,39*,-9,-3,3,-8,5,27
O=C(OC12CCCN(C1)/C(=C/c1ccncc1)C2)c1ccc(Cl)cc1 (centres undefined),.,.,3,6,.,2,.
CCCCC(=O)NC(c1ccccc1)c1ccc2cccnc2c1O (centres undefined),39*,-7,14,5,12,-3,57*
[O-][n+]1cccc2c(Br)cc(Br)c(O)c21,72*,5,0,17,-9,0,41*
CCOc1c(OC(C)=O)ccc(/C=C/c2ccc3cccc(OC(C)=O)c3n2)c1[N+](=O)[O-],37*,.,.,.,-3,.,27
O=C(Oc1ccc(Cl)c2cccnc12)c1ccco1,72*,0,1,0,14,2,76*
Cc1ccc(S(=O)(=O)N2C=C(c3ccccc3)c3ccccc3-c3ccccc32)cc1,.,.,2,2,.,2,.
COc1c(OC2OC(C(=O)O)C(O)C(O)C2O)cc(O)c2c(=O)cc(-c3ccccc3)oc12 (centres undefined),1,-3,2,15,1,10,.
Cc1ccc(NC(=S)N/N=C/c2ccc([N+](=O)[O-])s2)cc1,59*,-9,8,3,-16,0,59*
O=C1CCn2c1c(O)c1ccccc1c2=O,7,-5,-2,8,11,4,.
Cc1ccc(C(=O)NN2C(=O)/C(=C/c3cn(C)c4ccccc34)SC2=S)cc1,-3,-3,-1,-1,6,7,.
Fc1ccc(N=C2NN=C(c3cc(F)ccc3F)CS2)cc1,0,-3,4,1,-12,7,.
C#CCNc1cc(-c2ccccc2)nc2ncnn12,8,-1,2,5,-6,2,.
CCCCC(=O)NC(c1ccccc1Cl)c1ccc2cccnc2c1O (centres undefined),57*,-4,10,10,3,-3,52*
COc1ccc2sc(-c3ccc(N(C)C)cc3)c(C#Cc3cncn3C)c2c1,48*,-3,12,18,-18,5,24
